Assay results taken from ChEMBL document CHEMBL1136894, “New antituberculotics originated from salicylanilides with promising in vitro activity against atypical mycobacterial strains” (Bioorg Med Chem, 2009).
Values after ≈ are worked out from the molar mass of the structure shown.

Tests used:
Mycobacterium kansasii [1] = assay: Antimycobacterial activity against Mycobacterium kansasii CNCTC My 235/80 after 21 days; type: functional; conditions: CNCTC My 235/80, 504 h
Method in brief: (§1)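 Compounds were added as DMSO solutions to Sula semisynthetic medium at 250, 125, 62, 32, 16, 8, 4, 2 and 1 µmol/L. Two M. kansasii strains were used: CNCTC My 235/80 and clinical isolate 6509/96, each with strain dilution 10^-4. Incubation was at 37 °C, and MIC was read at 7, 14 and 21 days.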

Mycobacterium kansasii [2] = assay: Antimycobacterial activity against Mycobacterium kansasii isolate 6509/96 after 14 days; type: functional; conditions: isolate 6509/96, 336 h; method in brief: as §1
Mycobacterium kansasii [3] = assay: Antimycobacterial activity against Mycobacterium kansasii CNCTC My 235/80 after 14 days; type: functional; conditions: CNCTC My 235/80, 336 h; method in brief: as §1
Mycobacterium kansasii [4] = assay: Antimycobacterial activity against Mycobacterium kansasii CNCTC My 235/80 after 7 days; type: functional; conditions: CNCTC My 235/80, 168 h; method in brief: as §1
[5] = system: Mycobacterium tuberculosis; assay: Antimycobacterial activity against Mycobacterium tuberculosis CNCTC My 331/88 after 21 days; type: functional; conditions: CNCTC My 331/88, 504 h
Method in brief: (§2)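 Broth dilution in Sula semisynthetic medium, compounds added as DMSO solutions at 250, 125, 62, 32, 16, 8, 4, 2 and 1. Strains came from the Czech National Collection of Type Cultures; the M. tuberculosis inoculum was diluted 10^-3. Cultures were incubated at 37 °C, and MIC was read after 7, 14 and 21 days.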

Mycobacterium avium [6] = assay: Antimycobacterial activity against Mycobacterium avium CNCTC My 330/88 after 21 days; type: functional; conditions: CNCTC My 330/88, 504 h; method in brief: as §2
Mycobacterium kansasii [7] = assay: Antimycobacterial activity against Mycobacterium kansasii isolate 6509/96 after 7 days; type: functional; conditions: isolate 6509/96, 168 h; method in brief: as §1
Mycobacterium avium [8] = assay: Antimycobacterial activity against Mycobacterium avium CNCTC My 330/88 after 14 days; type: functional; conditions: CNCTC My 330/88, 336 h; method in brief: as §2
[9] = Lipophilicity, log K by HPLC; type: physicochemical
Method in brief: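 Capacity factors k were measured by RP-HPLC and log k was calculated from them.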

[10] = system: Mycobacterium tuberculosis; assay: Antimycobacterial activity against Mycobacterium tuberculosis CNCTC My 331/88 after 14 days; type: functional; conditions: CNCTC My 331/88, 336 h; method in brief: as §2
Mycobacterium kansasii [11] = assay: Antimycobacterial activity against Mycobacterium kansasii isolate 6509/96 after 21 days; type: functional; conditions: isolate 6509/96, 504 h; method in brief: as §1

Row | SMILES | MIC (Mycobacterium kansasii [1]) [µM] | MIC (Mycobacterium kansasii [2]) [µM] | MIC (Mycobacterium kansasii [3]) [µM] | MIC (Mycobacterium kansasii [4]) [µM] | MIC [5] [µM] | MIC (Mycobacterium avium [6]) [µM] | MIC (Mycobacterium kansasii [7]) [µM] | MIC (Mycobacterium avium [8]) [µM] | log K [9] | MIC [10] [µM] | MIC (Mycobacterium kansasii [11]) [µM]
1 | O=C(N[C@H](Cc1ccccc1)C(=O)Oc1ccc(Cl)cc1C(=O)Nc1ccc(Cl)cc1)OCc1ccccc1 | 8 (≈ 4.51 µg/mL) | 8 (≈ 4.51 µg/mL) | 8 (≈ 4.51 µg/mL) | 8 (≈ 4.51 µg/mL) | 4 (≈ 2.25 µg/mL) | 16 (≈ 9.01 µg/mL) | 8 (≈ 4.51 µg/mL) | 16 (≈ 9.01 µg/mL) | 1.0678 | 4 (≈ 2.25 µg/mL) | 16 (≈ 9.01 µg/mL)
2 | CC(C)[C@@H](NC(=O)OCc1ccccc1)C(=O)Oc1ccc(Cl)cc1C(=O)Nc1ccc(Cl)c(Cl)c1 | 8 (≈ 4.4 µg/mL) | 8 (≈ 4.4 µg/mL) | 4 (≈ 2.2 µg/mL) | 4 (≈ 2.2 µg/mL) | 4 (≈ 2.2 µg/mL) | 16 (≈ 8.8 µg/mL) | 8 (≈ 4.4 µg/mL) | 16 (≈ 8.8 µg/mL) | 1.1559 | 2 (≈ 1.1 µg/mL) | 16 (≈ 8.8 µg/mL)
3 | CC(C)[C@@H](NC(=O)OCc1ccccc1)C(=O)Oc1ccc(Cl)cc1C(=O)Nc1ccc(Cl)cc1 | 16 (≈ 8.25 µg/mL) | 8 (≈ 4.12 µg/mL) | 8 (≈ 4.12 µg/mL) | 8 (≈ 4.12 µg/mL) | 4 (≈ 2.06 µg/mL) | 16 (≈ 8.25 µg/mL) | 8 (≈ 4.12 µg/mL) | 16 (≈ 8.25 µg/mL) | 0.9421 | 4 (≈ 2.06 µg/mL) | 16 (≈ 8.25 µg/mL)
4 | O=C(N[C@@H](Cc1ccccc1)C(=O)Oc1ccc(Cl)cc1C(=O)Nc1ccc(Cl)c(Cl)c1)OCc1ccccc1 | 8 (≈ 4.78 µg/mL) | 8 (≈ 4.78 µg/mL) | 4 (≈ 2.39 µg/mL) | 4 (≈ 2.39 µg/mL) | 2 (≈ 1.2 µg/mL) | 32 (≈ 19.1 µg/mL) | 8 (≈ 4.78 µg/mL) | 16 (≈ 9.57 µg/mL) | 1.3056 | 2 (≈ 1.2 µg/mL) | 8 (≈ 4.78 µg/mL)
5 | C[C@H](NC(=O)OCc1ccccc1)C(=O)Oc1ccc(Cl)cc1C(=O)Nc1cccc(Cl)c1 | 16 (≈ 7.8 µg/mL) | 16 (≈ 7.8 µg/mL) | 16 (≈ 7.8 µg/mL) | 16 (≈ 7.8 µg/mL) | 8 (≈ 3.9 µg/mL) | 62.5 (≈ 30.5 µg/mL) | 8 (≈ 3.9 µg/mL) | 32 (≈ 15.6 µg/mL) | 0.6995 | 4 (≈ 1.95 µg/mL) | 16 (≈ 7.8 µg/mL)
6 | O=C(N[C@@H](Cc1ccccc1)C(=O)Oc1ccc(Cl)cc1C(=O)Nc1cccc(Cl)c1)OCc1ccccc1 | 32 (≈ 18 µg/mL) | 32 (≈ 18 µg/mL) | 32 (≈ 18 µg/mL) | 32 (≈ 18 µg/mL) | 16 (≈ 9.01 µg/mL) | 62.5 (≈ 35.2 µg/mL) | 32 (≈ 18 µg/mL) | 32 (≈ 18 µg/mL) | 1.0465 | 16 (≈ 9.01 µg/mL) | 32 (≈ 18 µg/mL)
7 | O=C(N[C@H](Cc1ccccc1)C(=O)Oc1ccc(Cl)cc1C(=O)Nc1ccc(Cl)c(Cl)c1)OCc1ccccc1 | 8 (≈ 4.78 µg/mL) | 8 (≈ 4.78 µg/mL) | 4 (≈ 2.39 µg/mL) | 4 (≈ 2.39 µg/mL) | 2 (≈ 1.2 µg/mL) | 32 (≈ 19.1 µg/mL) | 8 (≈ 4.78 µg/mL) | 16 (≈ 9.57 µg/mL) | 1.303 | 2 (≈ 1.2 µg/mL) | 8 (≈ 4.78 µg/mL)
8 | CC(C)[C@H](NC(=O)OCc1ccccc1)C(=O)Oc1ccc(Cl)cc1C(=O)Nc1ccc(Cl)c(Cl)c1 | 8 (≈ 4.4 µg/mL) | 8 (≈ 4.4 µg/mL) | 4 (≈ 2.2 µg/mL) | 4 (≈ 2.2 µg/mL) | 4 (≈ 2.2 µg/mL) | 32 (≈ 17.6 µg/mL) | 8 (≈ 4.4 µg/mL) | 16 (≈ 8.8 µg/mL) | 1.1567 | 2 (≈ 1.1 µg/mL) | 8 (≈ 4.4 µg/mL)
9 | O=C(N[C@H](Cc1ccccc1)C(=O)Oc1ccc(Cl)cc1C(=O)Nc1cccc(Cl)c1)OCc1ccccc1 | 16 (≈ 9.01 µg/mL) | 16 (≈ 9.01 µg/mL) | 16 (≈ 9.01 µg/mL) | 8 (≈ 4.51 µg/mL) | 4 (≈ 2.25 µg/mL) | 32 (≈ 18 µg/mL) | 8 (≈ 4.51 µg/mL) | 16 (≈ 9.01 µg/mL) | 1.0476 | 4 (≈ 2.25 µg/mL) | 16 (≈ 9.01 µg/mL)
10 | C[C@@H](NC(=O)OCc1ccccc1)C(=O)Oc1cc(Cl)ccc1C(=O)Nc1ccc(Cl)cc1 | 8 (≈ 3.9 µg/mL) | 8 (≈ 3.9 µg/mL) | 8 (≈ 3.9 µg/mL) | 8 (≈ 3.9 µg/mL) | 8 (≈ 3.9 µg/mL) | 16 (≈ 7.8 µg/mL) | 4 (≈ 1.95 µg/mL) | 16 (≈ 7.8 µg/mL) | 0.6334 | 4 (≈ 1.95 µg/mL) | 16 (≈ 7.8 µg/mL)
11 | C[C@@H](NC(=O)OCc1ccccc1)C(=O)Oc1ccc(Cl)cc1C(=O)Nc1cccc(Cl)c1 | 16 (≈ 7.8 µg/mL) | 16 (≈ 7.8 µg/mL) | 16 (≈ 7.8 µg/mL) | 16 (≈ 7.8 µg/mL) | 8 (≈ 3.9 µg/mL) | 32 (≈ 15.6 µg/mL) | 8 (≈ 3.9 µg/mL) | 32 (≈ 15.6 µg/mL) | 0.699 | 8 (≈ 3.9 µg/mL) | 16 (≈ 7.8 µg/mL)
12 | CC(C)[C@@H](NC(=O)OCc1ccccc1)C(=O)Oc1ccc(Cl)cc1C(=O)Nc1cccc(Cl)c1 | 16 (≈ 8.25 µg/mL) | 16 (≈ 8.25 µg/mL) | 16 (≈ 8.25 µg/mL) | 8 (≈ 4.12 µg/mL) | 8 (≈ 4.12 µg/mL) | 32 (≈ 16.5 µg/mL) | 8 (≈ 4.12 µg/mL) | 32 (≈ 16.5 µg/mL) | 0.8954 | 8 (≈ 4.12 µg/mL) | 16 (≈ 8.25 µg/mL)
